Type in all cases: cell-based
The nature of test [1]: Inhibitory concentration of compound required for exhibiting cytotoxic effect on human A2780 cells. An outline of the steps: (§1)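 Human ovarian carcinoma A2780 cells and the drug-resistant A2780/AD10 subline were exposed to compounds for three days. Growth was read by MTT cell proliferation assay. IC50 values are means ± standard error of at least four independent experiments. Compounds were scored not active when there was no activity below 50 µM.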

A short description of test [2]: Inhibitory concentration measured in term of cytotoxicity against human A2780/AD10 cells. Particulars: A2780 ADR. An outline of the steps: as §1
Test [3] can be described thus: Inhibitory concentration of compound required for exhibiting cytotoxic effect on human A2780 cells; no. of experiment=4. An outline of the steps:
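Human ovarian carcinoma A2780 cells exposed to drugs for three days. Growth was read by MTT (3-(4,5-dimethylthiazol-2-yl)-2,5-diphenyltetrazolium bromide) cell proliferation assay and IC50 determined. Values are means ± standard error of at least four independent experiments.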

The nature of test [4]: Inhibitory concentration measured in term of cytotoxicity against human A2780/AD10 cells; na = not active below 50 uM. Particulars: a2780 adr. Summed up:
as §1

A short description of test [5]: Inhibitory concentration of compound required for exhibiting cytotoxic effect on human A2780 cells; na = not active below 50 uM. Summed up: as §1

SMILES strings stand for the structures. pIC50: −log10 of the molar value.

Consider `C=C1CCC[C@@H]2CC=C[C@@H](C/C=C\C(=O)O[C@H]([C@@H](O)/C=C/[C@@H]3CC(C)=CCO3)C/C=C/[C@@H](O)C1)O2`, for which the results for the negative-log IC50 (pIC50) in test [1] and in test [2] were 6.37 and 5.96, respectively.

`CC(=O)O[C@H]1C(=O)[C@@]2(C)[C@H]([C@H](OC(=O)c3ccccc3)[C@]3(O)C[C@H](OC(=O)[C@H](O)[C@@H](NC(=O)c4ccccc4)c4ccccc4)C(C)=C1C3(C)C)[C@]1(OC(C)=O)CO[C@@H]1C[C@@H]2O` [PACLITAXEL]: the negative-log IC50 (pIC50) is 8.96 in test [3] and 5.82 in test [2].

In the case of `C=C1CCC[C@@H]2CC=C[C@@H](C/C=C\C(=O)O[C@H](CO)C/C=C/[C@@H](O)C1)O2`, the IC50 entry in test [4] and in test [5] was “Not Active” throughout.

Regarding `C=C/C=C\[C@H](C)[C@H](OC(N)=O)[C@@H](C)[C@H](O)[C@@H](C)C/C(C)=C\[C@H](C)[C@@H](O)[C@@H](C)/C=C\[C@@H](O)C[C@@H]1OC(=O)[C@H](C)[C@@H](O)[C@H]1C` [DISERMOLIDE], the negative-log IC50 (pIC50) was 8.00 in test [3] and 7.00 in test [2].

For `C=C1CCC[C@@H]2CC=C[C@@H](C/C=C\C(=O)O[C@H]([C@@H](O)/C=C/C3CCCCC3)C[C@@H]3O[C@H]3[C@@H](O)C1)O2`, the pIC50 was 5.05 in test [1] and 5.08 in test [2].

In the case of `C=C1CCC[C@@H]2CC=C[C@@H](C/C=C\C(=O)O[C@H]([C@@H](O)/C=C/c3csc(C)n3)C[C@@H]3O[C@H]3[C@@H](O)C1)O2`, the IC50 result in test [4] and in test [5] was “Not Active” each time.

`C=C1C[C@H](C)C[C@@H]2CC=C[C@@H](C/C=C\C(=O)O[C@H]([C@@H](O)/C=C/[C@@H]3CC(C)=CCO3)C[C@@H]3O[C@H]3[C@@H](O)C1)O2` [FIJIANOLIDE B]: the pIC50 in test [1] was 8.47; in test [2] it was 8.12.

With `C=C1CCC[C@@H]2CC=C[C@@H](C/C=C\C(=O)O[C@H]([C@@H](O)/C=C/C3CCCCC3)C/C=C/[C@@H](O)C1)O2`, the IC50 entry in test [4] and in test [5] was “Not Active” throughout.

In the case of `C=C1CCC[C@@H]2CC=C[C@@H](C/C=C\C(=O)O[C@H]([C@@H](O)/C=C/[C@@H]3CC(C)=CCO3)C[C@@H]3O[C@H]3[C@@H](O)C1)O2`, the pIC50 was 7.30 in test [1] and 7.13 in test [2].

For the compound `C=C1CCC[C@@H]2CC=C[C@@H](C/C=C\C(=O)O[C@H]([C@@H](O)/C=C/c3csc(C)n3)C/C=C/[C@@H](O)C1)O2`, the IC50 entry in test [4] and in test [5] was “Not Active” in each case.

As to `C=C1CCC[C@@H]2CC=C[C@@H](C/C=C\C(=O)O[C@H](CO)C[C@@H]3O[C@H]3[C@@H](O)C1)O2`, the pIC50 was 4.40 in test [1] and 4.36 in test [2].
